≈ marks a conversion by molar mass, not a printed value.
What was measured:
Type in all cases: functional
[1] = test system: Klebsiella pneumoniae; test: Antibacterial activity against Klebsiella pneumoniae 10-2 after 18 to 24 hrs by NCCLS method
In short: (§1)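 Standard NCCLS (M100-S11) MIC testing against Gram-positive and Gram-negative strains. Plates were incubated at 35 °C for 18–24 h. The MIC was read as the lowest concentration giving complete inhibition of visible bacterial growth.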

[2] = test system: Staphylococcus epidermidis; test: Antibacterial activity against methicillin-resistant Staphylococcus epidermidis 10-13 after 18 to 24 hrs by NCCLS method
In short: (§2)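 Incubated at 35 °C for 18–24 h under NCCLS (M100-S11) standards. MIC was read as the lowest concentration giving complete inhibition of visible bacterial growth.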

[3] = test system: Escherichia coli; test: Antibacterial activity against extended spectrum beta-lactamases producing Escherichia coli 10-4 after 18 to 24 hrs by NCCLS method; in short: as §1
[4] = test system: Klebsiella pneumoniae; test: Antibacterial activity against extended spectrum beta-lactamases producing Klebsiella pneumoniae 10-1 after 18 to 24 hrs by NCCLS method; in short: as §1
[5] = test system: Staphylococcus epidermidis; test: Antibacterial activity against methicillin-resistant Staphylococcus epidermidis 10-10 after 18 to 24 hrs by NCCLS method; in short: as §2
[6] = test system: Staphylococcus aureus; test: Antibacterial activity against methicillin-resistant Staphylococcus aureus 10-11 after 18 to 24 hrs by NCCLS method; in short: as §2
[7] = test system: Streptococcus pneumoniae; test: Antibacterial activity against Streptococcus pneumoniae 10-6 after 18 to 24 hrs by NCCLS method; in short: as §1
[8] = test system: Staphylococcus aureus; test: Antibacterial activity against methicillin-sensitive Staphylococcus aureus 10-13 after 18 to 24 hrs by NCCLS method; in short: as §1
[9] = test system: Staphylococcus aureus; test: Antibacterial activity against methicillin-sensitive Staphylococcus aureus 10-14 after 18 to 24 hrs by NCCLS method; in short: as §1
[10] = test system: Pseudomonas aeruginosa; test: Antibacterial activity against Pseudomonas aeruginosa 10-18 after 18 to 24 hrs by NCCLS method; in short: as §1
[11] = test system: Pseudomonas aeruginosa; test: Antibacterial activity against Pseudomonas aeruginosa 10-9 after 18 to 24 hrs by NCCLS method; in short: as §1
[12] = test system: Escherichia coli; test: Antibacterial activity against Escherichia coli 10-1 after 18 to 24 hrs by NCCLS method; in short: as §1
[13] = test system: Staphylococcus epidermidis; test: Antibacterial activity against methicillin-sensitive Staphylococcus epidermidis 10-11 after 18 to 24 hrs by NCCLS method; in short: as §1
[14] = test system: Enterococcus faecalis; test: Antibacterial activity against Enterococcus faecalis 10-6 after 18 to 24 hrs by NCCLS method; in short: as §1
[15] = test system: Klebsiella pneumoniae; test: Antibacterial activity against Klebsiella pneumoniae 10-4 after 18 to 24 hrs by NCCLS method; in short: as §1
[16] = test system: Staphylococcus aureus; test: Antibacterial activity against methicillin-resistant Staphylococcus aureus 10-15 after 18 to 24 hrs by NCCLS method; in short: as §2
[17] = test system: Pseudomonas aeruginosa; test: Antibacterial activity against Pseudomonas aeruginosa 10-20 after 18 to 24 hrs by NCCLS method; in short: as §1
[18] = test system: Escherichia coli; test: Antibacterial activity against Escherichia coli 10-3 after 18 to 24 hrs by NCCLS method; in short: as §1
[19] = test system: Escherichia coli; test: Antibacterial activity against extended spectrum beta-lactamases producing Escherichia coli 10-2 after 18 to 24 hrs by NCCLS method; in short: as §1
[20] = test system: Staphylococcus epidermidis; test: Antibacterial activity against methicillin-sensitive Staphylococcus epidermidis 10-15 after 18 to 24 hrs by NCCLS method; in short: as §2
[21] = test system: Pseudomonas aeruginosa; test: Antibacterial activity against Pseudomonas aeruginosa 10-5 after 18 to 24 hrs by NCCLS method; in short: as §1
[22] = test system: Staphylococcus aureus; test: Antibacterial activity against methicillin-sensitive Staphylococcus aureus 10-11 after 18 to 24 hrs by NCCLS method; in short: as §1
[23] = test system: Enterococcus faecalis; test: Antibacterial activity against Enterococcus faecalis 10-7 after 18 to 24 hrs by NCCLS method; in short: as §1
[24] = test system: Staphylococcus aureus; test: Antibacterial activity against Staphylococcus aureus ATCC 2592 after 18 to 24 hrs by NCCLS method; in short: as §1
[25] = test system: Enterococcus faecalis; test: Antibacterial activity against Enterococcus faecalis 10-5 after 18 to 24 hrs by NCCLS method; in short: as §1
[26] = test system: Mycobacterium tuberculosis; test: Antimycobacterial activity against Mycobacterium tuberculosis H37Rv ATCC 27294 by microplate alamar blue assay
In short: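 Microplate Alamar Blue fluorescence assay on strain H37Rv ATCC 27294. MIC was the lowest concentration cutting fluorescence by ≥90% against the mean of replicate bacterium-only controls.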

[27] = test system: Escherichia coli; test: Antibacterial activity against Escherichia coli 10-2 after 18 to 24 hrs by NCCLS method; in short: as §1
[28] = test system: Pseudomonas aeruginosa; test: Antibacterial activity against Pseudomonas aeruginosa 10-15 after 18 to 24 hrs by NCCLS method; in short: as §1
[29] = test system: Klebsiella pneumoniae; test: Antibacterial activity against extended spectrum beta-lactamases producing Klebsiella pneumoniae 10-3 after 18 to 24 hrs by NCCLS method; in short: as §1
[30] = test system: Streptococcus pneumoniae; test: Antibacterial activity against Streptococcus pneumoniae 10-1 after 18 to 24 hrs by NCCLS method; in short: as §1
[31] = test system: Enterococcus faecium; test: Antibacterial activity against Enterococcus faecium 10-9 after 18 to 24 hrs by NCCLS method; in short: as §1
[32] = test system: Staphylococcus aureus; test: Antibacterial activity against methicillin-resistant Staphylococcus aureus 10-13 after 18 to 24 hrs by NCCLS method; in short: as §2
[33] = test system: Klebsiella pneumoniae; test: Antibacterial activity against Klebsiella pneumoniae 10-3 after 18 to 24 hrs by NCCLS method; in short: as §1
[34] = test system: Escherichia coli; test: Antibacterial activity against Escherichia coli ATCC 25922 after 18 to 24 hrs by NCCLS method; in short: as §1
[35] = test system: Klebsiella pneumoniae; test: Antibacterial activity against extended spectrum beta-lactamases producing Klebsiella pneumoniae 10-2 after 18 to 24 hrs by NCCLS method; in short: as §1
[36] = test system: Pseudomonas aeruginosa; test: Antibacterial activity against Pseudomonas aeruginosa 10-12 after 18 to 24 hrs by NCCLS method; in short: as §1
[37] = test system: Enterococcus faecium; test: Antibacterial activity against Enterococcus faecium 10-6 after 18 to 24 hrs by NCCLS method; in short: as §1
[38] = test system: Escherichia coli; test: Antibacterial activity against extended spectrum beta-lactamases producing Escherichia coli 10-3 after 18 to 24 hrs by NCCLS method; in short: as §1

Row | Structure (SMILES) | MIC [1] [µg/mL] | MIC [2] [µg/mL] | MIC [3] [µg/mL] | MIC [4] [µg/mL] | MIC [5] [µg/mL] | MIC [6] [µg/mL] | MIC [7] [µg/mL] | MIC [8] [µg/mL] | MIC [9] [µg/mL] | MIC [10] [µg/mL] | MIC [11] [µg/mL] | MIC [12] [µg/mL] | MIC [13] [µg/mL] | MIC [14] [µg/mL] | MIC [15] [µg/mL] | MIC [16] [µg/mL] | MIC [17] [µg/mL] | MIC [18] [µg/mL] | MIC [19] [µg/mL] | MIC [20] [µg/mL] | other results
1 | O=C(O)c1cn(C2CC2)c2cc(N3CCN(Cc4cc5c(cc4[N+](=O)[O-])OCO5)CC3)c(F)cc2c1=O | 64 (≈ 125 µM) | 32 (≈ 62.7 µM) | 8 (≈ 15.7 µM) | > 128 | 16 (≈ 31.3 µM) | 32 (≈ 62.7 µM) | 16 (≈ 31.3 µM) | 1 (≈ 1.96 µM) | 1 (≈ 1.96 µM) | 2 (≈ 3.92 µM) | 1 (≈ 1.96 µM) | 32 (≈ 62.7 µM) | 1 (≈ 1.96 µM) | 64 (≈ 125 µM) | > 128 | 32 (≈ 62.7 µM) | 4 (≈ 7.84 µM) | 8 (≈ 15.7 µM) | > 128 | 16 (≈ 31.3 µM) | MIC [21]: 1 µg/mL (≈ 1.96 µM); MIC [22]: 0.5 µg/mL (≈ 0.979 µM); MIC [23]: 32 µg/mL (≈ 62.7 µM); MIC [24]: 0.5 µg/mL (≈ 0.979 µM); MIC [25]: 32 µg/mL (≈ 62.7 µM); MIC [26]: 2 µg/mL (≈ 3.92 µM); MIC [27]: 1 µg/mL (≈ 1.96 µM); MIC [28]: 0.5 µg/mL (≈ 0.979 µM); MIC [29]: > 128 µg/mL; MIC [30]: 2 µg/mL (≈ 3.92 µM); MIC [31]: 16 µg/mL (≈ 31.3 µM); MIC [32]: 32 µg/mL (≈ 62.7 µM); MIC [33]: 2 µg/mL (≈ 3.92 µM); MIC [34]: 0.125 µg/mL (≈ 0.245 µM); MIC [35]: > 128 µg/mL; MIC [36]: 1 µg/mL (≈ 1.96 µM); MIC [37]: 2 µg/mL (≈ 3.92 µM); MIC [38]: > 128 µg/mL
2 | O=C(O)c1cn(C2CC2)c2cc(N3CCN(Cc4ccc5c(c4)OCCO5)CC3)c(F)cc2c1=O | > 128 | 16 (≈ 33.4 µM) | 128 (≈ 267 µM) | > 128 | 8 (≈ 16.7 µM) | 16 (≈ 33.4 µM) | 32 (≈ 66.7 µM) | 0.25 (≈ 0.521 µM) | 0.5 (≈ 1.04 µM) | 16 (≈ 33.4 µM) | 64 (≈ 133 µM) | > 128 | 0.5 (≈ 1.04 µM) | 32 (≈ 66.7 µM) | > 128 | 4 (≈ 8.34 µM) | 32 (≈ 66.7 µM) | 16 (≈ 33.4 µM) | > 128 | 8 (≈ 16.7 µM) | MIC [21]: 16 µg/mL (≈ 33.4 µM); MIC [22]: 0.25 µg/mL (≈ 0.521 µM); MIC [23]: 32 µg/mL (≈ 66.7 µM); MIC [24]: 0.125 µg/mL (≈ 0.261 µM); MIC [25]: 4 µg/mL (≈ 8.34 µM); MIC [26]: 2 µg/mL (≈ 4.17 µM); MIC [27]: 128 µg/mL (≈ 267 µM); MIC [28]: 32 µg/mL (≈ 66.7 µM); MIC [29]: > 128 µg/mL; MIC [30]: 1 µg/mL (≈ 2.09 µM); MIC [31]: 32 µg/mL (≈ 66.7 µM); MIC [32]: 16 µg/mL (≈ 33.4 µM); MIC [33]: 8 µg/mL (≈ 16.7 µM); MIC [34]: 0.125 µg/mL (≈ 0.261 µM); MIC [35]: > 128 µg/mL; MIC [36]: 16 µg/mL (≈ 33.4 µM); MIC [37]: 2 µg/mL (≈ 4.17 µM); MIC [38]: > 128 µg/mL

From ChEMBL document CHEMBL2157880, “Synthesis, antimycobacterial and antibacterial activity of ciprofloxacin derivatives containing a N-substituted benzyl moiety” (2012)
